pIC50: −log10 of the molar value. Calls of active or inactive are those of the source. No cut-off for these calls is given here.
Key:
Assay type in all cases: functional
[1] = Antioxidant activity assessed as inhibition of Fe3+/ascorbic acid-induced hydroxyl radical formation by measuring DMSO-induced formaldehyde production at 100 uM after 30 mins relative to control
Procedure, shortened: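 Hydroxyl radicals were generated by Fe3+/ascorbic acid in 50 mM phosphate buffer, pH 7.4, containing 0.1 mM EDTA and 33 mM DMSO, with compounds at 0.1 mM. Radical yield was measured as formaldehyde formed from DMSO oxidation, determined by the Nash method.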

[2] = test system: Radical scavenging activity; experiment: Antioxidant activity assessed as reduction of DPPH free radical formation at 100 uM after 60 mins relative to control; parameters: scale not given: the % may be the effect or the level left
Procedure, shortened: (§1)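 Compounds at a final 100 concentration were mixed with the stable radical DPPH, using ethanol as the control solution. Absorbance at 517 nm was read after 20 and 60 min at room temperature. Each assay was run at least in triplicate.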

[3] = test system: Radical scavenging activity; experiment: Antioxidant activity assessed as reduction of DPPH free radical formation at 100 uM after 20 mins relative to control; parameters: scale not given: the % may be the effect or the level left; procedure, shortened: as §1
[4] = Antioxidant activity assessed as inhibition of AAPH-induced linoleic acid peroxidation at 100 uM by UV spectrophotometric analysis relative to control
Procedure, shortened: (§2)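 Linoleic acid dispersion (16 mM stock) in 0.05 M phosphate buffer, pH 7.4, pre-equilibrated at 37 °C. Oxidation was started with AAPH (40 mM stock solution) as radical initiator, with test compound added in DMSO. Conjugated diene hydroperoxide formation was followed as the rise in absorbance at 234 nm at 37 °C. The control contained the same level of DMSO without antioxidant.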

[5] = Antioxidant activity assessed as inhibition of AAPH-induced linoleic acid peroxidation by UV spectrophotometric analysis; procedure, shortened: as §2

| pIC50 [5] | Structure (SMILES) | inhibition [1] | Activity [2] | Activity [3] | inhibition [4] |
| --- | --- | --- | --- | --- | --- |
|  | NC(=NOS(=O)(=O)c1ccc([N+](=O)[O-])cc1)c1ccncc1 | 0% | 20% | 13% | 49% |
|  | N/C(=N\OS(=O)(=O)c1ccccc1)c1ccc([N+](=O)[O-])cc1 | 34% | 8.4% | 4% | 5% |
|  | CCCCCCCCCCS(=O)(=O)O/N=C(\N)c1ccncc1 | 70% | 21% | 14% | 28% |
|  | Cc1ccc(S(=O)(=O)O/N=C(\N)c2ccc([N+](=O)[O-])cc2)cc1 | 78% | 11% | 10% | 25% |
| 4.10 | Cc1ccc(S(=O)(=O)O/N=C(\N)c2ccccn2)cc1 | 72% | 4% | 5% |  |
| 4.15 | CCCCCCCCCCCCCCCCS(=O)(=O)O/N=C(\N)c1cccnc1 | 69% | 16% | 7% |  |
|  | N=C(NOS(=O)(=O)c1ccccc1)c1ccncc1 | 44% | 11% | 2% | 22% |
|  | CCCS(=O)(=O)O/N=C(\N)c1ccccn1 | 83% | 1% | 6% | inactive |
|  | N=C(NOS(=O)(=O)c1ccccc1)c1cccnc1 | 28% | 25% | 24% | 21% |
|  | CCCCCCCCCCS(=O)(=O)O/N=C(\N)c1cccnc1 | 72% | 24% | 20% | 33% |
|  | CC(Cc1ccc(O)c(O)c1)C(C)Cc1ccc(O)c(O)c1 (stereo unspecified) |  | 81% | 77% |  |
|  | CCCS(=O)(=O)O/N=C(\N)c1ccc([N+](=O)[O-])cc1 | 75% | 19% | 10% | 22% |
|  | CCCS(=O)(=O)O/N=C(\N)c1cccnc1 | 63% | 27% | 23% | 16% |
|  | N/C(=N\O)c1ccc([N+](=O)[O-])cc1 | 85% | 4% | 3% | 41% |
|  | CCCCCCCCCCCCCCCCS(=O)(=O)O/N=C(\N)c1ccc([N+](=O)[O-])cc1 | 100% | 24% | 21% | 3% |
|  | CCCCCCCCCCS(=O)(=O)O/N=C(\N)c1ccccn1 | 79% | 10% | 11% | 46% |
| 4.07 | N/C(=N\OS(=O)(=O)c1ccc([N+](=O)[O-])cc1)c1cccnc1 | 18% | 11% | 8% |  |
|  | CCCCCCCCCCCCCCCCS(=O)(=O)O/N=C(\N)c1ccccn1 | inactive | 1% | 4% | 21% |
|  | N/C(=N\O)c1ccccn1 | 81% | 14% | 11% | inactive |
|  | NC(=NO)c1ccncc1 | 87% | 7% | 3% | inactive |
| 4.18 | N/C(=N\OS(=O)(=O)c1ccc([N+](=O)[O-])cc1)c1ccc([N+](=O)[O-])cc1 | inactive | 38% | 34% |  |
|  | N/C(=N\O)c1cccnc1 | 60% | 15% | 12% | inactive |
| 4.26 | Cc1c(C)c2c(c(C)c1O)CCC(C)(C(=O)O)O2 (stereo unspecified) [TROLOX] | 88% |  |  |  |
|  | N=C(NOS(=O)(=O)c1ccccc1)c1ccccn1 | 32% | inactive | 4% | 30% |
|  | Cc1ccc(S(=O)(=O)O/N=C(\N)c2ccncc2)cc1 | 32% | inactive | inactive | inactive |
|  | Cc1ccc(S(=O)(=O)O/N=C(\N)c2cccnc2)cc1 | 95% | 41% | 34% | 43% |
|  | CCCS(=O)(=O)O/N=C(\N)c1ccncc1 | 66% | 4% | inactive | inactive |
| 4.14 | N/C(=N\OS(=O)(=O)c1ccc([N+](=O)[O-])cc1)c1ccccn1 | 98% | 32% | 32% |  |
|  | CCCCCCCCCCCCCCCCS(=O)(=O)O/N=C(\N)c1ccncc1 | inactive | 21% | 14% | 12% |
|  | CCCCCCCCCCS(=O)(=O)O/N=C(\N)c1ccc([N+](=O)[O-])cc1 | 48% | 12% | 3% | inactive |

Source: ChEMBL document CHEMBL3259725, “Synthesis of stable aromatic and heteroaromatic sulfonyl-amidoximes and evaluation of their antioxidant and lipid peroxidation activity” (Eur J Med Chem, 2014)
